# Measurements: ChEMBL document CHEMBL1649460, “Integron mobilization unit as a source of mobility of antibiotic resistance genes” (2009)
# Test system: Enterobacter cloacae
# Experiment: Antimicrobial activity against Enterobacter cloacae CHE-2 harboring blaGES-5 and blaSHV-5 gene by agar dilution method
# Type: functional
# Summary of the method: (§1)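 MICs by agar dilution, with β-lactams tested alone. Colistin was the exception, read by Etest strip. Results interpreted according to CLSI guidelines.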
row,SMILES,MIC [mg/L]
1,CO[C@@]1(NC(=O)Cc2cccs2)C(=O)N2C(C(=O)O)=C(COC(N)=O)CS[C@@H]21 [CEFOXITIN],> 512
2,C[C@@H](O)[C@H]1C(=O)N2C(C(=O)O)=C(S[C@@H]3CN[C@H](C(=O)Nc4cccc(C(=O)O)c4)C3)[C@H](C)[C@H]12 [ERTAPENEM],> 32
3,CC1(C)S[C@@H]2[C@H](NC(=O)[C@H](N)c3ccc(O)cc3)C(=O)N2[C@H]1C(=O)O [AMOXICILLIN],> 512
4,C[C@@H](O)[C@H]1C(=O)N2C(C(=O)O)=C(S[C@@H]3CN[C@H](C(=O)N(C)C)C3)[C@H](C)[C@H]12 [MEROPENEM],> 32
5,CC(C)(O/N=C(\C(=O)N[C@@H]1C(=O)N2C(C(=O)[O-])=C(C[n+]3ccccc3)CS[C@H]12)c1csc(N)n1)C(=O)O [CEFTAZIDIME],> 512
6,C[C@@H](O)[C@H]1C(=O)N2C(C(=O)O)=C(SCCNC=N)C[C@H]12 [IMIPENEM ANHYDROUS],> 32

# Test system: Escherichia coli
# Experiment: Antimicrobial activity against Escherichia coli J53 harboring pCHE-A plasmid expressing blaGES-5 gene by agar dilution method
# Type: functional
row,SMILES,MIC [mg/L]
1,CO[C@@]1(NC(=O)Cc2cccs2)C(=O)N2C(C(=O)O)=C(COC(N)=O)CS[C@@H]21 [CEFOXITIN],128
2,C[C@@H](O)[C@H]1C(=O)N2C(C(=O)O)=C(S[C@@H]3CN[C@H](C(=O)Nc4cccc(C(=O)O)c4)C3)[C@H](C)[C@H]12 [ERTAPENEM],0.12
3,CC1(C)S[C@@H]2[C@H](NC(=O)[C@H](N)c3ccc(O)cc3)C(=O)N2[C@H]1C(=O)O [AMOXICILLIN],> 512
4,C[C@@H](O)[C@H]1C(=O)N2C(C(=O)O)=C(S[C@@H]3CN[C@H](C(=O)N(C)C)C3)[C@H](C)[C@H]12 [MEROPENEM],0.25
5,CC(C)(O/N=C(\C(=O)N[C@@H]1C(=O)N2C(C(=O)[O-])=C(C[n+]3ccccc3)CS[C@H]12)c1csc(N)n1)C(=O)O [CEFTAZIDIME],128
6,C[C@@H](O)[C@H]1C(=O)N2C(C(=O)O)=C(SCCNC=N)C[C@H]12 [IMIPENEM ANHYDROUS],1

# Test system: Escherichia coli
# Experiment: Antimicrobial activity against Escherichia coli J53 harboring pCHE-B plasmid expressing blaSHV-5 gene by agar dilution method
# Type: functional
row,SMILES,MIC [mg/L]
1,CO[C@@]1(NC(=O)Cc2cccs2)C(=O)N2C(C(=O)O)=C(COC(N)=O)CS[C@@H]21 [CEFOXITIN],4
2,C[C@@H](O)[C@H]1C(=O)N2C(C(=O)O)=C(S[C@@H]3CN[C@H](C(=O)Nc4cccc(C(=O)O)c4)C3)[C@H](C)[C@H]12 [ERTAPENEM],0.06
3,CC1(C)S[C@@H]2[C@H](NC(=O)[C@H](N)c3ccc(O)cc3)C(=O)N2[C@H]1C(=O)O [AMOXICILLIN],> 512
4,C[C@@H](O)[C@H]1C(=O)N2C(C(=O)O)=C(S[C@@H]3CN[C@H](C(=O)N(C)C)C3)[C@H](C)[C@H]12 [MEROPENEM],0.06
5,CC(C)(O/N=C(\C(=O)N[C@@H]1C(=O)N2C(C(=O)[O-])=C(C[n+]3ccccc3)CS[C@H]12)c1csc(N)n1)C(=O)O [CEFTAZIDIME],256
6,C[C@@H](O)[C@H]1C(=O)N2C(C(=O)O)=C(SCCNC=N)C[C@H]12 [IMIPENEM ANHYDROUS],0.06

# Test system: Escherichia coli
# Experiment: Antimicrobial activity against Escherichia coli J53 by agar dilution method
# Type: functional
# Summary of the method: as §1
row,SMILES,MIC [mg/L]
1,CO[C@@]1(NC(=O)Cc2cccs2)C(=O)N2C(C(=O)O)=C(COC(N)=O)CS[C@@H]21 [CEFOXITIN],4
2,C[C@@H](O)[C@H]1C(=O)N2C(C(=O)O)=C(S[C@@H]3CN[C@H](C(=O)Nc4cccc(C(=O)O)c4)C3)[C@H](C)[C@H]12 [ERTAPENEM],0.03
3,CC1(C)S[C@@H]2[C@H](NC(=O)[C@H](N)c3ccc(O)cc3)C(=O)N2[C@H]1C(=O)O [AMOXICILLIN],2
4,C[C@@H](O)[C@H]1C(=O)N2C(C(=O)O)=C(S[C@@H]3CN[C@H](C(=O)N(C)C)C3)[C@H](C)[C@H]12 [MEROPENEM],0.03
5,CC(C)(O/N=C(\C(=O)N[C@@H]1C(=O)N2C(C(=O)[O-])=C(C[n+]3ccccc3)CS[C@H]12)c1csc(N)n1)C(=O)O [CEFTAZIDIME],0.06

# Test system: Pseudomonas aeruginosa
# Experiment: Antimicrobial activity against Pseudomonas aeruginosa PU21 harboring pCHE-A plasmid expressing blaGES-5 gene by agar dilution method
# Type: functional
# Summary of the method: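 Natural plasmid pCHE-A was electrotransformed into electrocompetent P. aeruginosa PU21, and transformants were selected on agar with ticarcillin 100 µg/ml. MICs by agar dilution, with β-lactams tested alone; colistin by Etest. Interpreted per CLSI.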
row,SMILES,MIC [mg/L]
1,C[C@@H](O)[C@H]1C(=O)N2C(C(=O)O)=C(S[C@@H]3CN[C@H](C(=O)Nc4cccc(C(=O)O)c4)C3)[C@H](C)[C@H]12 [ERTAPENEM],> 32
2,C[C@@H](O)[C@H]1C(=O)N2C(C(=O)O)=C(S[C@@H]3CN[C@H](C(=O)N(C)C)C3)[C@H](C)[C@H]12 [MEROPENEM],> 32
3,CC(C)(O/N=C(\C(=O)N[C@@H]1C(=O)N2C(C(=O)[O-])=C(C[n+]3ccccc3)CS[C@H]12)c1csc(N)n1)C(=O)O [CEFTAZIDIME],256
4,C[C@@H](O)[C@H]1C(=O)N2C(C(=O)O)=C(SCCNC=N)C[C@H]12 [IMIPENEM ANHYDROUS],16

# Test system: Pseudomonas aeruginosa
# Experiment: Antimicrobial activity against Pseudomonas aeruginosa PU21 by agar dilution method
# Type: functional
# Summary of the method: as §1
row,SMILES,MIC [mg/L]
1,CO[C@@]1(NC(=O)Cc2cccs2)C(=O)N2C(C(=O)O)=C(COC(N)=O)CS[C@@H]21 [CEFOXITIN],> 512
2,C[C@@H](O)[C@H]1C(=O)N2C(C(=O)O)=C(S[C@@H]3CN[C@H](C(=O)Nc4cccc(C(=O)O)c4)C3)[C@H](C)[C@H]12 [ERTAPENEM],8
3,CC1(C)S[C@@H]2[C@H](NC(=O)[C@H](N)c3ccc(O)cc3)C(=O)N2[C@H]1C(=O)O [AMOXICILLIN],> 512
4,C[C@@H](O)[C@H]1C(=O)N2C(C(=O)O)=C(S[C@@H]3CN[C@H](C(=O)N(C)C)C3)[C@H](C)[C@H]12 [MEROPENEM],0.5
5,CC(C)(O/N=C(\C(=O)N[C@@H]1C(=O)N2C(C(=O)[O-])=C(C[n+]3ccccc3)CS[C@H]12)c1csc(N)n1)C(=O)O [CEFTAZIDIME],1
6,C[C@@H](O)[C@H]1C(=O)N2C(C(=O)O)=C(SCCNC=N)C[C@H]12 [IMIPENEM ANHYDROUS],2

# Test system: Enterobacter cloacae
# Experiment: Antimicrobial activity against Enterobacter cloacae CHE-2 harboring blaGES-5 and blaSHV-5 gene by agar dilution in presence of beta-lactamase inhibitor clavulanic acid
# Type: functional
# Summary of the method: (§2)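 Agar dilution MICs of β-lactams, each tested with clavulanic acid held at a fixed 4 µg/ml. Results interpreted according to CLSI guidelines.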
row,SMILES,MIC [mg/L]
1,CC1(C)S[C@@H]2[C@H](NC(=O)[C@H](N)c3ccc(O)cc3)C(=O)N2[C@H]1C(=O)O [AMOXICILLIN],> 256
2,CC(C)(O/N=C(\C(=O)N[C@@H]1C(=O)N2C(C(=O)[O-])=C(C[n+]3ccccc3)CS[C@H]12)c1csc(N)n1)C(=O)O [CEFTAZIDIME],256

# Test system: Escherichia coli
# Experiment: Antimicrobial activity against Escherichia coli J53 harboring pCHE-A plasmid expressing blaGES-5 gene by agar dilution in presence of beta-lactamase inhibitor clavulanic acid
row,SMILES,MIC [mg/L]
1,CC1(C)S[C@@H]2[C@H](NC(=O)[C@H](N)c3ccc(O)cc3)C(=O)N2[C@H]1C(=O)O [AMOXICILLIN],16
2,CC(C)(O/N=C(\C(=O)N[C@@H]1C(=O)N2C(C(=O)[O-])=C(C[n+]3ccccc3)CS[C@H]12)c1csc(N)n1)C(=O)O [CEFTAZIDIME],16

# Test system: Escherichia coli
# Experiment: Antimicrobial activity against Escherichia coli J53 harboring pCHE-B plasmid expressing blaSHV-5 gene by agar dilution in presence of beta-lactamase inhibitor clavulanic acid
row,SMILES,MIC [mg/L]
1,CC1(C)S[C@@H]2[C@H](NC(=O)[C@H](N)c3ccc(O)cc3)C(=O)N2[C@H]1C(=O)O [AMOXICILLIN],4
2,CC(C)(O/N=C(\C(=O)N[C@@H]1C(=O)N2C(C(=O)[O-])=C(C[n+]3ccccc3)CS[C@H]12)c1csc(N)n1)C(=O)O [CEFTAZIDIME],4

# Test system: Escherichia coli
# Experiment: Antimicrobial activity against Escherichia coli J53 by agar dilution in presence of beta-lactamase inhibitor clavulanic acid
row,SMILES,MIC [mg/L]
1,CC1(C)S[C@@H]2[C@H](NC(=O)[C@H](N)c3ccc(O)cc3)C(=O)N2[C@H]1C(=O)O [AMOXICILLIN],2
2,CC(C)(O/N=C(\C(=O)N[C@@H]1C(=O)N2C(C(=O)[O-])=C(C[n+]3ccccc3)CS[C@H]12)c1csc(N)n1)C(=O)O [CEFTAZIDIME],0.06

# Test system: Pseudomonas aeruginosa
# Experiment: Antimicrobial activity against Pseudomonas aeruginosa PU21 harboring pCHE-A plasmid expressing blaGES-5 gene by agar dilution in presence of beta-lactamase inhibitor clavulanic acid
# Type: functional
# Summary of the method: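 MICs by agar dilution. Beta-lactams tested alone and with clavulanic acid held at a fixed 4 µg/ml. Results were interpreted against CLSI guidelines.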
row,SMILES,MIC [mg/L]
1,CC(C)(O/N=C(\C(=O)N[C@@H]1C(=O)N2C(C(=O)[O-])=C(C[n+]3ccccc3)CS[C@H]12)c1csc(N)n1)C(=O)O [CEFTAZIDIME],64

# Test system: Pseudomonas aeruginosa
# Experiment: Antimicrobial activity against Pseudomonas aeruginosa PU21 by agar dilution in presence of beta-lactamase inhibitor clavulanic acid
# Type: functional
# Summary of the method: as §2
row,SMILES,MIC [mg/L]
1,CC1(C)S[C@@H]2[C@H](NC(=O)[C@H](N)c3ccc(O)cc3)C(=O)N2[C@H]1C(=O)O [AMOXICILLIN],> 512
2,CC(C)(O/N=C(\C(=O)N[C@@H]1C(=O)N2C(C(=O)[O-])=C(C[n+]3ccccc3)CS[C@H]12)c1csc(N)n1)C(=O)O [CEFTAZIDIME],1
